Measurements reported in ChEMBL document CHEMBL1933017, “Synthesis and biological evaluation of some thiazolidinones as antimicrobial agents” (2012).
In brackets after ≈: the same amount, converted by molar mass.

Columns and labels:
Aspergillus niger [1] = assay: Antifungal activity against Aspergillus niger at 100 ug/disc after 24 hrs by disc diffusion method; format: functional; details: read-out: DIZ
Summary of the method: (§1)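 Paper disc diffusion on autoclaved Mueller-Hinton agar poured 5 mm deep. Agar was swab-inoculated with 10⁵ CFU/mL suspension (0.5 McFarland). Discs 6.25 mm across were soaked in compound solution in DMSO (3.12–100 µg/mL) and plates incubated 24 h at (37 ± 1) °C. Read-out was inhibition zone (mm). DMSO control disc; ciprofloxacin or ketoconazole reference, 100 µg/disc. Mean of three independent experiments.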

Candida albicans [2] = assay: Antifungal activity against Candida albicans at 100 ug/disc after 24 hrs by disc diffusion method; format: functional; details: read-out: DIZ; summary of the method: as §1
Shigella flexneri [3] = assay: Antibacterial activity against Shigella flexneri after 24 hrs by agar streak dilution method; format: functional
Summary of the method: (§2)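 MIC by agar streak dilution. Graded amounts of DMSO stock (100 μg/mL) were mixed into molten sterile nutrient agar and poured 4–5 mm deep. Serial concentrations spanned 3.12–100 µg/mL. Plates were inoculated with about 10⁵ CFU/mL of bacterial suspension and incubated at (37 ± 1) °C for 24 h. Each value is the mean of three independent experiments.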

Shigella flexneri [4] = assay: Antibacterial activity against Shigella flexneri at 100 ug/disc after 24 hrs by disc diffusion method; format: functional; details: read-out: DIZ; summary of the method: as §1
Pseudomonas aeruginosa [5] = assay: Antibacterial activity against Pseudomonas aeruginosa at 100 ug/disc after 24 hrs by disc diffusion method; format: functional; details: read-out: DIZ; summary of the method: as §1
Proteus vulgaris [6] = assay: Antibacterial activity against Proteus vulgaris after 24 hrs by agar streak dilution method; format: functional; summary of the method: as §2
Candida albicans [7] = assay: Antifungal activity against Candida albicans after 48 hrs by agar streak dilution method; format: functional
Summary of the method: (§3)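 Fungal MIC by agar streak dilution on Sabouraud dextrose agar, poured 4–5 mm deep. Compound from a DMSO stock (100 μg/mL) was incorporated at serial concentrations of 3.12–100 µg/mL. Plates were inoculated with about 10⁵ CFU/mL of suspension and incubated at (37 ± 1) °C for 48 h. Each value is the mean of three independent experiments.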

Staphylococcus aureus [8] = assay: Antibacterial activity against Staphylococcus aureus after 24 hrs by agar streak dilution method; format: functional; summary of the method: as §2
Escherichia coli [9] = assay: Antibacterial activity against Escherichia coli at 100 ug/disc after 24 hrs by disc diffusion method; format: functional; details: read-out: DIZ; summary of the method: as §1
Salmonella typhi [10] = assay: Antibacterial activity against Salmonella Typhi after 24 hrs by agar streak dilution method; format: functional, Salmonella enterica subsp. enterica serovar Typhi; details: Salmonella enterica
Summary of the method: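 Agar streak dilution: DMSO stock (100 µg/mL) graded into molten sterile nutrient agar, poured 4–5 mm deep and solidified. Plates carry serial dilutions spanning 3.12–100 µg/mL. Applied ~10⁵ CFU/mL suspension, then incubated 24 h at (37 ± 1) °C. MIC read as the lowest inhibitory concentration; each value is the mean of three independent experiments.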

Escherichia coli [11] = assay: Antibacterial activity against Escherichia coli after 24 hrs by agar streak dilution method; format: functional; summary of the method: as §2
Aspergillus niger [12] = assay: Antifungal activity against Aspergillus niger after 48 hrs by agar streak dilution method; format: functional; summary of the method: as §3
Aspergillus fumigatus [13] = assay: Antifungal activity against Aspergillus fumigatus at 100 ug/disc after 24 hrs by disc diffusion method; format: functional; details: read-out: DIZ; summary of the method: as §1
Aspergillus fumigatus [14] = assay: Antifungal activity against Aspergillus fumigatus after 48 hrs by agar streak dilution method; format: functional; summary of the method: as §3
Pseudomonas aeruginosa [15] = assay: Antibacterial activity against Pseudomonas aeruginosa […] after 24 hrs by agar streak dilution method; format: functional
Aspergillus clavatus [16] = assay: Antifungal activity against Aspergillus clavatus at 100 ug/disc after 24 hrs by disc diffusion method; format: functional; details: read-out: DIZ; summary of the method: as §1
Staphylococcus aureus [17] = assay: Antibacterial activity against Staphylococcus aureus at 100 ug/disc after 24 hrs by disc diffusion method; format: functional; details: read-out: DIZ; summary of the method: as §1
Bacillus cereus [18] = assay: Antibacterial activity against Bacillus cereus after 24 hrs by agar streak dilution method; format: functional; summary of the method: as §2
Proteus vulgaris [19] = assay: Antibacterial activity against Proteus vulgaris at 100 ug/disc after 24 hrs by disc diffusion method; format: functional; details: read-out: DIZ; summary of the method: as §1
Aspergillus clavatus [20] = assay: Antifungal activity against Aspergillus clavatus after 48 hrs by agar streak dilution method; format: functional; summary of the method: as §3
Klebsiella pneumoniae [21] = assay: Antibacterial activity against Klebsiella pneumoniae at 100 ug/disc after 24 hrs by disc diffusion method; format: functional; details: read-out: DIZ; summary of the method: as §1
Klebsiella pneumoniae [22] = assay: Antibacterial activity against Klebsiella pneumoniae […] after 24 hrs by agar streak dilution method; format: functional
Salmonella typhi [23] = assay: Antibacterial activity against Salmonella Typhi at 100 ug/disc after 24 hrs by disc diffusion method; format: functional, Salmonella enterica subsp. enterica serovar Typhi; details: Salmonella enterica, read-out: DIZ
Summary of the method: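 Paper disc diffusion on Mueller-Hinton agar poured 5 mm deep; 10⁵ CFU/mL suspension (0.5 McFarland) swabbed over surface. 6.25 mm filter paper discs soaked in compound in DMSO, incubated 24 h at (37 ± 1) °C; inhibition zone diameter in mm. DMSO disc as blank; ciprofloxacin 100 µg/disc as reference. Mean of three independent experiments.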

Bacillus cereus [24] = assay: Antibacterial activity against Bacillus cereus at 100 ug/disc after 24 hrs by disc diffusion method; format: functional; details: read-out: DIZ; summary of the method: as §1

| SMILES | zone of inhibition at 100 µg/disc (Aspergillus niger [1]) | zone of inhibition at 100 µg/disc (Candida albicans [2]) | MIC (Shigella flexneri [3]) | zone of inhibition at 100 µg/disc (Shigella flexneri [4]) | zone of inhibition at 100 µg/disc (Pseudomonas aeruginosa [5]) | MIC (Proteus vulgaris [6]) | MIC (Candida albicans [7]) | MIC (Staphylococcus aureus [8]) | zone of inhibition at 100 µg/disc (Escherichia coli [9]) | MIC (Salmonella typhi [10]) | MIC (Escherichia coli [11]) | MIC (Aspergillus niger [12]) | zone of inhibition at 100 µg/disc (Aspergillus fumigatus [13]) | MIC (Aspergillus fumigatus [14]) | MIC (Pseudomonas aeruginosa [15]) | zone of inhibition at 100 µg/disc (Aspergillus clavatus [16]) | zone of inhibition at 100 µg/disc (Staphylococcus aureus [17]) | MIC (Bacillus cereus [18]) | zone of inhibition at 100 µg/disc (Proteus vulgaris [19]) | MIC (Aspergillus clavatus [20]) | also measured |
| --- | --- | --- | --- | --- | --- | --- | --- | --- | --- | --- | --- | --- | --- | --- | --- | --- | --- | --- | --- | --- | --- |
| CCN1CCN(CC2SC(c3ccccc3)N(c3ccc(Nc4nc(Oc5cc(=O)n(C)c6ccccc56)nc(N(C)C)n4)cc3)C2=O)CC1 (stereo unspecified) | 12 mm | 14 mm | 100 µg/mL (≈ 145 µM) | 12 mm | 13 mm | 100 µg/mL (≈ 145 µM) | 100 µg/mL (≈ 145 µM) | 100 µg/mL (≈ 145 µM) | 22 mm | 50 µg/mL (≈ 72.3 µM) | 25 µg/mL (≈ 36.1 µM) | 100 µg/mL (≈ 145 µM) | < 10 mm | 100 µg/mL (≈ 145 µM) | 100 µg/mL (≈ 145 µM) | < 10 mm | 14 mm | 100 µg/mL (≈ 145 µM) | 15 mm | 100 µg/mL (≈ 145 µM) | zone of inhibition at 100 µg/disc (Klebsiella pneumoniae [21]): < 10 mm; MIC (Klebsiella pneumoniae [22]): 100 µg/mL (≈ 145 µM); zone of inhibition at 100 µg/disc (Salmonella typhi [23]): 16 mm; zone of inhibition at 100 µg/disc (Bacillus cereus [24]): 16 mm |
| CCN1CCN(CC2SC(c3ccc(Cl)cc3Cl)N(c3ccc(Nc4nc(Oc5cc(=O)n(C)c6ccccc56)nc(N(C)C)n4)cc3)C2=O)CC1 (stereo unspecified) | 28 mm | 28 mm | 6.25 µg/mL (≈ 8.22 µM) | 26 mm | 21 mm | 12.5 µg/mL (≈ 16.4 µM) | 12.5 µg/mL (≈ 16.4 µM) | 6.25 µg/mL (≈ 8.22 µM) | 24 mm | 50 µg/mL (≈ 65.7 µM) | 12.5 µg/mL (≈ 16.4 µM) | 6.25 µg/mL (≈ 8.22 µM) | 17 mm | 25 µg/mL (≈ 32.9 µM) | 25 µg/mL (≈ 32.9 µM) | 25 mm | 25 mm | 12.5 µg/mL (≈ 16.4 µM) | 20 mm | 12.5 µg/mL (≈ 16.4 µM) | zone of inhibition at 100 µg/disc (Klebsiella pneumoniae [21]): 23 mm; MIC (Klebsiella pneumoniae [22]): 25 µg/mL (≈ 32.9 µM); zone of inhibition at 100 µg/disc (Salmonella typhi [23]): 15 mm; zone of inhibition at 100 µg/disc (Bacillus cereus [24]): 19 mm |
| CCN1CCN(CC2SC(c3ccc(Cl)c(Cl)c3)N(c3ccc(Nc4nc(Oc5cc(=O)n(C)c6ccccc56)nc(N(C)C)n4)cc3)C2=O)CC1 (stereo unspecified) | 21 mm | 23 mm | 12.5 µg/mL (≈ 16.4 µM) | 22 mm | 23 mm | 25 µg/mL (≈ 32.9 µM) | 25 µg/mL (≈ 32.9 µM) | 25 µg/mL (≈ 32.9 µM) | 17 mm | 50 µg/mL (≈ 65.7 µM) | 25 µg/mL (≈ 32.9 µM) | 25 µg/mL (≈ 32.9 µM) | 16 mm | 50 µg/mL (≈ 65.7 µM) | 25 µg/mL (≈ 32.9 µM) | 19 mm | 15 mm | 12.5 µg/mL (≈ 16.4 µM) | 19 mm | 50 µg/mL (≈ 65.7 µM) | zone of inhibition at 100 µg/disc (Klebsiella pneumoniae [21]): 19 mm; MIC (Klebsiella pneumoniae [22]): 12.5 µg/mL (≈ 16.4 µM); zone of inhibition at 100 µg/disc (Salmonella typhi [23]): 12 mm; zone of inhibition at 100 µg/disc (Bacillus cereus [24]): 17 mm |
| CCN1CCN(CC2SC(c3ccc(C)cc3)N(c3ccc(Nc4nc(Oc5cc(=O)n(C)c6ccccc56)nc(N(C)C)n4)cc3)C2=O)CC1 (stereo unspecified) | 21 mm | 23 mm | 50 µg/mL (≈ 70.8 µM) | 24 mm | 26 mm | 6.25 µg/mL (≈ 8.85 µM) | 50 µg/mL (≈ 70.8 µM) | 50 µg/mL (≈ 70.8 µM) | 24 mm | 50 µg/mL (≈ 70.8 µM) | 25 µg/mL (≈ 35.4 µM) | 100 µg/mL (≈ 142 µM) | 24 mm | 50 µg/mL (≈ 70.8 µM) | 6.25 µg/mL (≈ 8.85 µM) | 26 mm | 26 mm | 50 µg/mL (≈ 70.8 µM) | 27 mm | 25 µg/mL (≈ 35.4 µM) | zone of inhibition at 100 µg/disc (Klebsiella pneumoniae [21]): 24 mm; MIC (Klebsiella pneumoniae [22]): 50 µg/mL (≈ 70.8 µM); zone of inhibition at 100 µg/disc (Salmonella typhi [23]): 23 mm; zone of inhibition at 100 µg/disc (Bacillus cereus [24]): 24 mm |
